Laboratory results published in ChEMBL document CHEMBL1136930, “Doubly loaded cycloSaligenyl-pronucleotides - 5,5'-Bis-(cycloSaligenyl-2',3'-dideoxy-2',3'-didehydrothymidine monophosphates)” (J Med Chem, 2009).

Columns and labels:
[1] = Chemical stability assessed as hydrolysis half life by HPLC analysis; type: physicochemical
[2] = Chemical stability assessed as hydrolysis half life in aqueous phosphate buffer saline at pH 7.6 by HPLC analysis; type: physicochemical; settings: for half-life: aqueous phosphate buffered saline; for t1/2: buffer
[3] = Chemical stability assessed as half life of hydrolysis in RPMI-1640 culture medium at pH 7.6 in presence 10% heat-inactivated fetal calf serum by HPLC analysis; type: physicochemical; settings: cattle; for t1/2: serum
[4] = Chemical stability assessed as hydrolysis half life in aqueous phosphate buffer saline at pH 7.3 by HPLC analysis; type: physicochemical; settings: for half-life: aqueous phosphate buffered saline; for t1/2: buffer
[5] = test system: Human immunodeficiency virus 1; test: Antiviral activity against HIV1 in wild type human CEM cells assessed as virus-induced cytopathic effect after 4 to 5 days by microscopy; type: functional, organism-based, CCRF-CEM
Procedure, shortened: (§1)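 50% effective concentration against HIV in wild-type or thymidine kinase-deficient CEM T-lymphocytes, reported as the mean of two to three independent experiments.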

[6] = test system: Human immunodeficiency virus 2; test: Antiviral activity against HIV2 in thymidine kinase deficient human CEM cells assessed as virus-induced cytopathic effect after 4 to 5 days by microscopy; type: functional, organism-based, CCRF-CEM; procedure, shortened: as §1
[7] = (§2) Cytostatic activity against wild type human CEM cells; type: cell-based, CCRF-CEM; settings: wild type CEM (CCRF-CEM) cells
Procedure, shortened: (§3)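 50% cytostatic concentration measured in wild-type CEM T-lymphocyte cultures.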

[8] = test system: Human immunodeficiency virus 2; test: Antiviral activity against HIV2 in wild type human CEM cells assessed as virus-induced cytopathic effect after 4 to 5 days by microscopy; type: functional, organism-based, CCRF-CEM; procedure, shortened: as §1
CCRF-CEM = test: as §2; type: cell-based; settings: ccrf-cem; procedure, shortened: as §3
[9] = Ratio of hydrolysis half life in aqueous phosphate buffer saline at pH 7.3 to hydrolysis half life in RPMI-1640 culture medium at pH 7.6 in presence 10% heat-inactivated fetal calf serum; type: ADME
[10] = Ratio of hydrolysis half life in RPMI-1640 culture medium at pH 7.6 in presence 10% heat-inactivated fetal calf serum to hydrolysis half life in aqueous phosphate buffer saline at pH 7.6; type: ADME; settings: cattle
[11] = Human immunodeficiency virus 1, CCRF-CEM
[12] = Human immunodeficiency virus 2, CCRF-CEM

Structure (SMILES)	EC50 [5, 11] [nM]	EC50 [6, 12] [µM]	CC50 [7] [µM]	EC50 [8, 12] [nM]	t1/2 [4] [h]	EC50 ([6]; ccrf-cem) [µM]	also measured
Cc1cccc2c1OP(=O)(OC[C@@H]1C=C[C@H](n3cc(C)c(=O)[nH]c3=O)O1)OC2 (some centres undefined)	–	–	–	–	–	–	half-life [1]: 900 min
Cc1cn([C@H]2C=C[C@@H](COP3(=O)OCc4cc(-c5ccccc5)ccc4O3)O2)c(=O)[nH]c1=O (some centres undefined)	–	–	–	–	–	–	half-life [1]: 186 min
Cc1cn([C@H]2C=C[C@@H](COP3(=O)OCc4cc(-c5ccc(O)c(CO)c5)ccc4O3)O2)c(=O)[nH]c1=O (some centres undefined)	730	3.7	82	910	–	–	half-life [2]: 120 min; half-life [3]: 126 min; half-life [4]: 132 min
Cc1cn([C@H]2C=C[C@@H](COP3(=O)OCc4cc(-c5cc6c(c(C(C)(C)C)c5)OP(=O)(OC[C@@H]5C=C[C@H](n7cc(C)c(=O)[nH]c7=O)O5)OC6)cc(C(C)(C)C)c4O3)O2)c(=O)[nH]c1=O (single isomer, unassigned; form 3)	–	–	–	–	5.3	2.6	t1/2 [2]: 4.4 h; t1/2 [3]: 9.1 h; EC50 ([5]; ccrf-cem): 860 nM; EC50 ([8]; ccrf-cem): 2000 nM
Cc1cn([C@H]2C=C[C@@H](CO)O2)c(=O)[nH]c1=O [STAVUDINE]	560	29	> 250	790	–	–	–
Cc1cn([C@H]2C=C[C@@H](COP3(=O)OCc4cc(-c5cc6c(c(C(C)(C)C)c5)OP(=O)(OC[C@@H]5C=C[C@H](n7cc(C)c(=O)[nH]c7=O)O5)OC6)cc(C(C)(C)C)c4O3)O2)c(=O)[nH]c1=O (single isomer, unassigned; form 2)	–	–	–	–	4.7	3.2	t1/2 [2]: 4.1 h; t1/2 [3]: 8 h; EC50 ([5]; ccrf-cem): 490 nM; CC50 (CCRF-CEM): 19 µM; EC50 ([8]; ccrf-cem): 1000 nM
Cc1cn([C@H]2C=C[C@@H](COP3(=O)OCc4cc(-c5cc6c(c(C(C)(C)C)c5)OP(=O)(OC[C@@H]5C=C[C@H](n7cc(C)c(=O)[nH]c7=O)O5)OC6)cc(C(C)(C)C)c4O3)O2)c(=O)[nH]c1=O (single isomer, unassigned; form 1)	–	–	–	–	4.3	2.8	t1/2 [2]: 3.9 h; t1/2 [3]: 7.9 h; EC50 ([5]; ccrf-cem): 810 nM; CC50 (CCRF-CEM): 18 µM; EC50 ([8]; ccrf-cem): 1600 nM
CC(C)(C)c1cc(-c2cc(CO)c(O)c(C(C)(C)C)c2)cc(CO)c1O	7900	6.9	20	7900	–	–	–
Cc1cn([C@H]2C=C[C@@H](COP3(=O)OCc4cccc(-c5cccc6c5OP(=O)(OC[C@@H]5C=C[C@H](n7cc(C)c(=O)[nH]c7=O)O5)OC6)c4O3)O2)c(=O)[nH]c1=O (single isomer, unassigned; form 1)	–	–	–	–	3.2	–	–
Cc1cn([C@H]2C=C[C@@H](COP3(=O)OCc4cc(-c5ccc6c(c5)COP(=O)(OC[C@@H]5C=C[C@H](n7cc(C)c(=O)[nH]c7=O)O5)O6)ccc4O3)O2)c(=O)[nH]c1=O (single isomer, unassigned; form 1)	–	–	–	–	1	4.4	t1/2 [2]: 0.4 h; t1/2 [3]: 0.6 h; EC50 ([5]; ccrf-cem): 460 nM; CC50 (CCRF-CEM): 107 µM; EC50 ([8]; ccrf-cem): 1200 nM
Cc1cc(-c2cc(C)c3c(c2)COP(=O)(OC[C@@H]2C=C[C@H](n4cc(C)c(=O)[nH]c4=O)O2)O3)cc2c1OP(=O)(OC[C@@H]1C=C[C@H](n3cc(C)c(=O)[nH]c3=O)O1)OC2 (some centres undefined)	400	0.85	64	830	–	–	half-life [2]: 138 min; half-life [3]: 138 min; half-life [4]: 132 min
Cc1cn([C@H]2C=C[C@@H](COP3(=O)OCc4cccc(-c5cccc6c5OP(=O)(OC[C@@H]5C=C[C@H](n7cc(C)c(=O)[nH]c7=O)O5)OC6)c4O3)O2)c(=O)[nH]c1=O (some centres undefined)	–	–	–	–	8.2	–	–
Cc1cn([C@H]2C=C[C@@H](COP3(=O)OCc4cccc(-c5cccc6c5OP(=O)(OC[C@@H]5C=C[C@H](n7cc(C)c(=O)[nH]c7=O)O5)OC6)c4O3)O2)c(=O)[nH]c1=O (single isomer, unassigned; form 2)	–	–	–	–	8.5	–	–
Cc1cn([C@H]2C=C[C@@H](COP3(=O)OCc4cc(-c5ccc6c(c5)COP(=O)(OC[C@@H]5C=C[C@H](n7cc(C)c(=O)[nH]c7=O)O5)O6)ccc4O3)O2)c(=O)[nH]c1=O (some centres undefined)	510	–	115	620	1.7	7.5	t1/2 [2]: 0.5 h; t1/2 [3]: 0.8 h; Ratio [9]: 2
Cc1cn([C@H]2C=C[C@@H](COP3(=O)OCc4cc(-c5cc6c(c(C(C)(C)C)c5)OP(=O)(OC[C@@H]5C=C[C@H](n7cc(C)c(=O)[nH]c7=O)O5)OC6)cc(C(C)(C)C)c4O3)O2)c(=O)[nH]c1=O (some centres undefined)	880	2.9	20	1300	–	–	half-life [2]: 246 min; half-life [3]: 498 min; half-life [4]: 282 min; Ratio [10]: 2
Cc1cc(-c2cc(C)c(O)c(CO)c2)cc(CO)c1O	20000	> 50	96	> 50000	–	–	–
Cc1cn([C@H]2C=C[C@@H](COP3(=O)OCc4cc(-c5ccc6c(c5)COP(=O)(OC[C@@H]5C=C[C@H](n7cc(C)c(=O)[nH]c7=O)O5)O6)ccc4O3)O2)c(=O)[nH]c1=O (single isomer, unassigned; form 2)	–	–	–	–	3.3	3.3	half-life [2]: 42 min; half-life [3]: 60 min; EC50 ([5]; ccrf-cem): 470 nM; CC50 (CCRF-CEM): 78 µM
OCc1cc(-c2ccc(O)c(CO)c2)ccc1O	99000	18	> 250	117000	–	–	–
